The target of data set [1] is T1, ASBT (Homo sapiens, UniProt Q12908).
T1 sequence (Q12908 1-348): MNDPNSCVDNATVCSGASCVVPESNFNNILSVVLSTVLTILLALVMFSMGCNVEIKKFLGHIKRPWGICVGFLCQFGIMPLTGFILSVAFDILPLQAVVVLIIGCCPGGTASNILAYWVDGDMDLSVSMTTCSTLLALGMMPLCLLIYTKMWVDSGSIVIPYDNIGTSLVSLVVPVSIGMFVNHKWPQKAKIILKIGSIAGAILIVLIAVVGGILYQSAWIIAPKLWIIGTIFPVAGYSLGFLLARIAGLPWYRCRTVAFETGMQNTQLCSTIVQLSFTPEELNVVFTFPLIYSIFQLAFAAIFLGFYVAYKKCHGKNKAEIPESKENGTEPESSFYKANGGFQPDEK
Nature of the data set: Taurocholate uptake inhibition study in ASBT-MDCK monolayers. Conditions: for Ki: read-out: Ki (μM) ASBT, inhibition of [3H]-taurocholate uptake (2.5 μM cold TCA), 10 min, 37 °C. The data set is classed as cell-based.

Data set [2] has as its target T2, NTCP (Homo sapiens, UniProt Q14973).
T2 sequence (Q14973 1-349): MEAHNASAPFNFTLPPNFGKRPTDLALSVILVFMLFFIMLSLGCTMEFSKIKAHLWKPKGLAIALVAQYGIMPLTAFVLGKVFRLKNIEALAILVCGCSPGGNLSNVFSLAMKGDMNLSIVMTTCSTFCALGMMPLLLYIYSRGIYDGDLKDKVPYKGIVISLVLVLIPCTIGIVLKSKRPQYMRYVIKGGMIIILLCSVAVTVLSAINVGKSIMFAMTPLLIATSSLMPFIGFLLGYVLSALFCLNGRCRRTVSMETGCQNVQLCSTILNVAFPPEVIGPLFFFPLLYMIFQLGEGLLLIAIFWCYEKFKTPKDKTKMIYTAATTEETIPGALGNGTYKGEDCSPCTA
The data set can be described thus: Taurocholate uptake inhibition study in NTCP-HEK monolayers. The format is cell-based.

Data set [3] deals with T1, ASBT. Nature of the data set: Assessment of inhibition type. The data set is classed as cell-based. The note with it: inhibitor 152 μM (I/Ki = 10), taurocholate 1–200 μM.
The target of data set [4] is T2, NTCP. The data set can be described thus: Assessment of inhibition type. The format is cell-based. The note with it: inhibitor 118 μM (I/Ki = 10), taurocholate 1–200 μM.
For data set [5], the system named is ASBT-MDCK monolayers. Nature of the data set: Passive permeability from uptake in sodium-free buffer, ASBT-MDCK monolayers. The data set is classed as in vitro ADME.
The next data set relates to NTCP-HEK monolayers. Nature of the data set: Passive permeability from uptake in sodium-free buffer, NTCP-HEK monolayers. The format is in vitro ADME.
The target in data set [6] is T2, NTCP. Nature of the data set: Uptake study in NTCP-HEK monolayers. The format is cell-based. An outline of the steps:
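Stably transfected NTCP-HEK cells (hygromycin selection) were seeded at 2.5 × 10⁵/well on poly-D-lysine plates, cultured two days and washed with HBSS. Analogue was given at 1 to 250 μM in HBSS or sodium-free buffer (NaCl replaced by tetraethylammonium chloride). Read-out was acetonitrile lysis then LC/MS. Kinetics were fitted by nonlinear regression (eqns 2, 3). Jmax was normalized to same-occasion taurocholate Jmax. Highest distinguishable Kt = (Jmax/2)/Pp.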

Data set [7] has as its target T1, ASBT. The note with it: read-out: Ki (μM) ASBT; ASBT-MDCK; ref Balakrishnan et al., 2006b; cited from earlier work.
Data set [8] deals with ASBT-MDCK monolayers. Conditions: passive permeability, ref Balakrishnan et al., 2006b; cited from earlier work.
Data set [9] deals with T1, ASBT. The data set can be described thus: Uptake study in ASBT-MDCK monolayers. The format is cell-based.
[10] abbreviates: read-out: Ki (μM) NTCP, inhibition of [3H]-taurocholate uptake (2.5 μM cold taurocholate), NTCP-HEK monolayers, 5 min, 37 °C.
Where [11] appears, read: passive permeability, sodium-free buffer, NTCP-HEK.
[12] abbreviates: Ki (μM) NTCP, inhibition of [3H]-taurocholate uptake (2.5 μM cold taurocholate), NTCP-HEK monolayers, 5 min, 37 °C.
The mark [13] stands for this setting: read-out: NTCP inhibitor class (strong / moderate / weak), class by Ki, NTCP-HEK.

Here are results for eight molecules from paper PMC3319149 (European Journal of Pharmaceutical Sciences, 2012).

Where “and” joins values, the source holds several entries; their conditions need not be identical. Equal values may be shown once. Entries after “also recorded” stand apart in the source; their conditions may differ. Read-outs that look alike come from different tables or passages of the source. Marks after values point to notes of the source that are not given here.

As to `C[C@H](CCC(=O)NCC(=O)O)[C@H]1CC[C@H]2[C@@H]3[C@@H](OC(=O)c4cccnc4)C[C@@H]4C[C@H](O)CC[C@]4(C)[C@H]3CC[C@]12C` [Compound 8, 7-nicotinoyl glycoursodeoxycholate], the figures for the Ki at ASBT [1] and at NTCP [2] (setting [10]) were 15.2 ± 0.8 µM and 11.8 ± 2.1 µM, respectively. The “type of inhibition of ASBT (best fitting model)” value on ASBT [3] is given as “competitive inhibitor; also recorded: competitive model was the best fitting model”. At NTCP [4], the “type of inhibition of NTCP (best fitting model)” value is given as “competitive inhibitor; also recorded: competitive model was the best fitting model”. In addition, the “ASBT Pp*10^6 (cm/s)” value in the data set with ASBT-MDCK monolayers [5] (passive permeability, sodium-free buffer, ASBT-MDCK) is 0.95±0.05 ×10^−6 cm/s. For the same molecule, the “NTCP Pp*10^6 (cm/s)” value with NTCP-HEK monolayers (setting [11]) is 7.26±0.45 ×10^−6 cm/s.

For `C[C@H](CCC(=O)NCCS(=O)(=O)O)[C@H]1CC[C@H]2[C@@H]3[C@H](O)C[C@@H]4C[C@H](O)CC[C@]4(C)[C@H]3C[C@H](O)[C@]12C` [taurocholate, Taurocholic acid, reference compound], the “taurocholate Kt NTCP” value on NTCP [6] (value Kt was set to in regression) came out at 5.31 µM.

Regarding `COC(=O)CC[C@@H](C)[C@H]1CC[C@H]2[C@@H]3[C@@H](O)C[C@@H]4C[C@H](O)CC[C@]4(C)[C@H]3CC[C@]12C` [Compound 16, methyl ursodeoxycholate], the Ki on ASBT [1] worked out at 29.8 ± 5.1 µM; on NTCP [2] (setting [10]), 1.22 ± 0.1 µM.

Turning to `C[C@H](CCC(=O)O)[C@H]1CC[C@H]2[C@@H]3[C@H](O)C[C@@H]4C[C@H](O)CC[C@]4(C)[C@H]3CC[C@]12C` [CDCA, chenodeoxycholic acid, reference compound], the Ki is 0.939 ± 0.057 µM at NTCP [2] (setting [12]) and 1.94 ± 0.17 µM at ASBT [7]. Further, in the data set with NTCP-HEK monolayers (setting [11]), the “NTCP Pp*10^6 (cm/s)” value was 60.7±0.5 ×10^−6 cm/s. For the same molecule, the “ASBT Pp*10^6 (cm/s)” value in the data set with ASBT-MDCK monolayers [8] is on record as 20.7±0.7 ^a ×10^−6 cm/s.

For the molecule `C[C@H](CCC(=O)O)[C@H]1CC[C@H]2[C@@H]3[C@@H](O)C[C@@H]4C[C@H](O)CC[C@]4(C)[C@H]3CC[C@]12C` [UDCA, ursodeoxycholic acid, reference compound], the Ki at NTCP [2] (setting [12]) is 4.9 ± 0.47 µM; on ASBT [7], 22.6 ± 3 µM. Moreover, the “NTCP Pp*10^6 (cm/s)” value with NTCP-HEK monolayers (setting [11]) is given as 27.2±0.8 ×10^−6 cm/s. Moreover, the “ASBT Pp*10^6 (cm/s)” value in the data set with ASBT-MDCK monolayers [8] is given as 21.2±0.9 ^a ×10^−6 cm/s.

As for `C[C@H](CCC(=O)NCC(=O)O)[C@H]1CC[C@H]2[C@@H]3[C@H](O)C[C@H]4C[C@H](OC(=O)c5cccnc5)CC[C@]4(C)[C@H]3CC[C@]12C` [Compound 10, 3-nicotinoyl glycochenodeoxycholate], the Ki on ASBT [1] is 6.45 ± 0.66 µM; at NTCP [2] (setting [10]), 5.38 ± 0.44 µM; at NTCP [2] (setting [13]) it was < 25 µM. Further, the “ASBT Norm Jmax” value at ASBT [9] (Jmax normalized to taurocholate Jmax of the same occasion, ASBT-MDCK) was 2.11 and 2.1. The “Jmax ASBT” value on ASBT [9] (not normalized, ASBT-MDCK) was determined as 0.000242 nmol/s/cm^2. Further, the “ASBT Kt” value at ASBT [9] (uptake into ASBT-MDCK monolayers, 10 min) is 8.49 µM and 8.49 ± 1.34 µM. Also, at NTCP [6] (Jmax normalized to taurocholate Jmax of the same occasion, NTCP-HEK), the “NTCP Norm Jmax” value is on record as 1.48. Also, the “Jmax NTCP” value on NTCP [6] (not normalized, NTCP-HEK) is 0.00298 nmol/s/cm^2. Moreover, the “NTCP Kt” value at NTCP [6] (uptake into NTCP-HEK monolayers) is 16.3 µM and 16.3 ± 3.0 µM. Besides, the “ASBT Pp*10^6 (cm/s)” value with ASBT-MDCK monolayers [5] (MDCK) is 5.62±0.13 ×10^−6 cm/s. The “NTCP Pp*10^6 (cm/s)” value with NTCP-HEK monolayers is 12.7±0.9 ×10^−6 cm/s.

`C[C@H](CCC(=O)O)[C@H]1CC[C@H]2[C@@H]3C(=O)C[C@@H]4CC(=O)CC[C@]4(C)[C@H]3CC(=O)[C@]12C` [Compound 13, dehydrocholic acid]: at ASBT [1] (inhibition of [3H]-taurocholate uptake (2.5 μM cold TCA), 10 min, 37 °C), the “Ki (μM) ASBT” value is listed as “did not inhibit; also recorded: did not show any ASBT inhibition; also recorded: No inhibition”. Besides, the Ki on NTCP [2] (setting [12]) is 355 ± 59 µM; at NTCP [2] (NTCP inhibitor class (strong / moderate / weak), class by Ki, NTCP-HEK), > 100 µM. For the same molecule, on NTCP [2] (class by Ki, NTCP-HEK), the “NTCP inhibitor class (strong / moderate / weak)” value is recorded as “weakly”.

On to `C[C@H](CCC(=O)O)[C@H]1CC[C@H]2[C@@H]3[C@@H](OC(=O)c4ccc(F)cc4)C[C@@H]4C[C@H](O)CC[C@]4(C)[C@H]3CC[C@]12C` [Compound 3, 7-(4-fluorobenzoyloxy) ursodeoxycholate], for which the Ki at ASBT [1] was 10.3 ± 1.1 µM; at NTCP [2] (setting [10]) it was 183 ± 32 µM; at NTCP [2] (setting [13]) it was > 100 µM.
